The test system of test [1] is Plasmodium falciparum. The test can be described thus: In vitro anti-MDR effect in chloroquine and mefloquine resistant TM91C235 cell lines at 50 ng/ml concentration. Format: functional. The gist of the method:
(§1)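 TM91C235 P. falciparum in erythrocytes at 0.2% parasitemia and 1% hematocrit, in folate- and PABA-free RPMI-1640 with 10% heat-inactivated human plasma or Albumax. Incubated 66 h at 37 °C under 5% CO2/5% O2/90% N2, with 3H-hypoxanthine added at 42 h. Cells lysed by freezing at -70 °C and harvested; inhibition of isotope incorporation read by scintillation counting.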

The test system of test [2] is Plasmodium falciparum. The test can be described thus: In vitro anti-MDR effect in mefloquine resistant TM91C235 cell lines at 500 ng/ml concentration in the presence of 5 ng/mL mefloquine. The test is classed as functional. The method in brief: (§2)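 Mefloquine was held at 5 ng/mL, combined with test agent. Parasites (TM91C235) were in erythrocytes at 0.2% parasitemia and 1% hematocrit, in folate/PABA-free RPMI-1640 with human plasma or Albumax. Incubation was 66 h at 37 °C in 5% CO2/5% O2/90% N2, with 3H-hypoxanthine added for the last 24 h. Incorporation was counted after freeze-lysis and harvesting.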

Test [3] concerns Plasmodium falciparum. The test can be described thus: In vitro anti-MDR effect in chloroquine and mefloquine resistant TM91C235 cell lines at 500 ng/ml concentration. Format: functional. The gist of the method:
as §1

The nature of test [4]: Fractional inhibitory concentration (FIC) tested against Peruvian PC49 cells, isolate from South America. Format: functional, Plasmodium falciparum. The gist of the method:
(§3)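 Parasite growth read by [3H]hypoxanthine incorporation in erythrocytes at 0.2% parasitemia and 1% hematocrit. Medium: folate- and PABA-free RPMI-1640 with 10% heat-inactivated human plasma or Albumax. Cultures were kept at 37 °C under 5% CO2/5% O2/90% N2, with label added at 42 h and 66 h total incubation. Counts were taken after freeze-thaw harvest, IC50 came from nonlinear logistic fits, and FIC index was derived from isobologram.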

The test system of test [5] is Plasmodium falciparum. The test can be described thus: In vitro anti-MDR effect in mefloquine resistant TM91C235 cell lines at 50 ng/ml concentration in the presence of 5 ng/mL mefloquine. Format: functional. The method in brief: as §2
The subject of test [6] is Plasmodium falciparum. The test can be described thus: In vitro anti-MDR effect in chloroquine resistant TM91C235 cell lines at 50 ng/ml concentration in the presence of 10 ng/mL chloroquine. Format: functional. The gist of the method:
(§4)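 Test agent was combined with chloroquine at 10 ng/mL. TM91C235 was cultured in erythrocytes at 0.2% parasitemia and 1% hematocrit, in folate- and PABA-free RPMI-1640, for 66 h at 37 °C under 5% CO2/5% O2/90% N2. 3H-hypoxanthine was added at 42 h, and cell suppression was taken from scintillation counts of harvested lysates.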

The subject of test [7] is Plasmodium falciparum. The test can be described thus: In vitro anti-MDR effect in chloroquine and mefloquine resistant TM91C235 cell lines at 5000 ng/ml concentration. The test is classed as functional. The method in brief:
as §1

The subject of test [8] is Plasmodium falciparum. The test can be described thus: Fractional inhibitory concentration (FIC) tested against TM91C235 cells, isolate from South east Asia. Format: functional. The gist of the method: as §3
Test [9] relates to Plasmodium falciparum. The test can be described thus: In vitro anti-MDR effect in mefloquine resistant TM91C235 cell lines at 5000 ng/ml concentration in the presence of 5 ng/mL mefloquine. The test is classed as functional. The method in brief: as §2
Test [10] concerns Plasmodium falciparum. The test can be described thus: In vitro anti-MDR effect in chloroquine resistant TM91C235 cell lines at 5000 ng/ml concentration in the presence of 10 ng/mL chloroquine. The test is classed as functional. The method in brief: as §4
The test system of test [11] is Plasmodium falciparum. The test can be described thus: Fractional inhibitory concentration (FIC) (1:1 combination of compound and chloroquine) was tested in Plasmodium falciparum W2 clone. The test is classed as functional. The method in brief: as §3
Test [12] relates to Plasmodium falciparum. The test can be described thus: In vitro anti-MDR effect in chloroquine resistant TM91C235 cell lines at 500 ng/ml concentration in the presence of 10 ng/mL chloroquine. The test is classed as functional. The method in brief: as §4
A short description of test [13]: Fractional inhibitory concentration (FIC) tested against RCS cells, isolate from Brazil. The test is classed as functional, Plasmodium falciparum. The method in brief: as §3

Take `CCN(CC)CCCCN1c2ccccc2Sc2ccccc21`: the Suppression in the test with Plasmodium falciparum [1] is listed as 26%; in the test with Plasmodium falciparum [2] it was 30%; with Plasmodium falciparum [3] it was 38%; in the test on Plasmodium falciparum [5], 17%; in the test with Plasmodium falciparum [6] it was 31%; in the test on Plasmodium falciparum [7] it was 100%. For the same compound, the figures for the Suppression with Plasmodium falciparum [9], with Plasmodium falciparum [10] and in the test with Plasmodium falciparum [12] were 100%, 100% and 99%, respectively. In addition, the FIC turned out to be 0.41 in test [4], 0.29 in the test on Plasmodium falciparum [8], 0.23 with Plasmodium falciparum [11] and 0.41 in test [13].

Values taken from ChEMBL document CHEMBL1135479, “Design, synthesis, and evaluation of new chemosensitizers in multi-drug-resistant Plasmodium falciparum” (2002).
